Measured values published in ChEMBL document CHEMBL5236612, “Heterobivalent Inhibitors of Acetyl-CoA Carboxylase: Drug Target Residence Time and Time-Dependent Antibacterial Activity” (J Med Chem, 2022).
Converted amounts (≈) assume the structure as drawn. The source made the active and inactive calls. No cut-off for these calls is given here.

Columns and labels:
[1] = Inhibition of Escherichia coli biotin carboxylase in presence of ATP and NADH by UV-Vis spectrophotometric assay
Escherichia coli [2] = test: Antibacterial activity against tolC knockout Escherichia coli incubated for 24 hrs in presence of PMBN by microbroth dilution method; format: functional
Escherichia coli [3] = test: Antibacterial activity against tolC knockout Escherichia coli incubated for 24 hrs by microbroth dilution method; format: functional
[4] = Inhibition of Escherichia coli ACC expressed in Escherichia coli BL21(DE3) pLysS incubated for 45 mins in presence of ATP and acetyl coA by fluorescence polarization assay
How it was run: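 E. coli BC (1 nM), biotinylated BCCP (2 nM) and CT (1 nM), His-tag purified then size-exclusion purified, preincubated with inhibitor in 100 mM HEPES pH 8.0, 15 mM KHCO3, 20 mM MgCl2. ADP detected by Transcreener fluorescence polarization; Morrison fit for Ki when tight binding; triplicate.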

Escherichia coli [5] = test: Antibacterial activity against acrAB knockout Escherichia coli MG1655 incubated for 24 hrs in presence of PMBN by microbroth dilution method; format: functional
Escherichia coli [6] = test: Antibacterial activity against Escherichia coli K12 incubated for 24 hrs by microbroth dilution method; format: functional
Escherichia coli [7] = test: Antibacterial activity against acrAB knockout Escherichia coli MG1655 incubated for 24 hrs by microbroth dilution method; format: functional
Escherichia coli [8] = test: Antibacterial activity against Escherichia coli incubated for 24 hrs in presence of PMBN by microbroth dilution method; format: functional
[9] = Inhibition of Escherichia coli ACC incubated for 5 mins
How it was run: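 ACC reconstituted from 1 nM BC, 2 nM biotinylated BCCP and 1 nM CT (His-tagged E. coli proteins) in 100 mM HEPES pH 8.0 with 15 mM KHCO3 and 20 mM MgCl2. Enzyme was mixed with inhibitor or DMSO, and reactions were started with 10 μM ATP and 200 μM acetyl-CoA. ADP formed was read by Transcreener fluorescence polarization after a 45 min endpoint.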

Escherichia coli [10] = test: (§1) Displacement of 11-(4-(22-(2,4-dibromo-3-(2,7-diaminopyrido[2,3-d]pyrimidin-6-yl)phenoxy)-5,8,11,14,17,20-hexaoxadocos-1-yl)-1H-1,2,3-triazol-1-yl)-N-((1S)-3-(((2S)-3-methyl-1-((3R,4S)-4-methyl-2,5-dioxopyrrolidin-3-yl)-1-oxobutan-2-yl)amino)-3-oxo-1-phenylpropyl)undecanamide from Escherichia coli ACC expressed in Escherichia coli BL21(DE3) pLysS at 50 uM preincubated for 1 hr in presence of Moiramide-B followed by compound addition by LC-MS/MS method
How it was run: (§2)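 Purified E. coli ACC (1 μM), in 100 mM HEPES pH 8.0 with 15 mM KHCO3 and 20 mM MgCl2, was held 1 h at 22 °C with equimolar heterobivalent inhibitor. Competitor was then added: 100 μM of one warhead alone, or 50 μM each of both warheads together. At timed points, aliquots were spun through G-25 gel filtration columns in 10 mM ammonium formate pH 8.0. Flow-through was denatured in 50% MeCN and bound inhibitor quantified by LC-MS/MS. Dissociation rate came from a single-exponential fit.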

Escherichia coli [11] = test: as §1, with “100” for “50”, “hr” for “hr in presence of Moiramide-B”; how it was run: as §2
Escherichia coli [12] = test: Additive antibacterial activity against Escherichia coli harbouring TolC-deficient mutant assessed as fractional inhibitory concentration index; format: functional
How it was run: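 Checkerboard MIC of two compounds combined against tolC-knockout E. coli, without PMBN; FIC index derived from combination MICs.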

Escherichia coli [13] = test: Antibacterial activity against Escherichia coli harbouring TolC-deficient mutant assessed as post antibiotic effect by measuring time required for increase in 1 log10 CFU/ml of bacteria at 8 times MIC incubated for 1 hr followed by compound washout and measured for 16 hrs; format: functional
Escherichia coli [14] = test: Antibacterial activity against Escherichia coli harbouring TolC-deficient mutant assessed as post antibiotic effect by measuring time required for increase in 1 log10 CFU/ml of bacteria at 16 times MIC incubated for 1 hr followed by compound washout and measured for 16 hrs; format: functional
Escherichia coli [15] = test: Antibacterial activity against Escherichia coli harbouring TolC-deficient mutant assessed as post antibiotic effect by measuring time required for increase in 1 log10 CFU/ml of bacteria at 32 times MIC incubated for 1 hr followed by compound washout and measured for 16 hrs; format: functional
Escherichia coli [16] = test: as §1, with “6-(2,6-dibromophenyl)pyrido[2,3-d]pyrimidine-2,7-diamine” for “Moiramide-B”; how it was run: as §2
[17] = Inhibition of Escherichia coli ACC expressed in Escherichia coli BLR(DE3) cells
Escherichia coli [18] = test: Synergistic antibacterial activity against Escherichia coli harbouring TolC-deficient mutant assessed as fractional inhibitory concentration index at […] in presence of PMBN; format: functional; details: dose 0.025 µM

Compound	MIC (Escherichia coli [2]) [µM]	MIC (Escherichia coli [3]) [µM]	IC50 [4] [nM]	MIC (Escherichia coli [5]) [µM]	MIC (Escherichia coli [6]) [µM]	Activity (Escherichia coli [11])	also measured
COc1cc(Br)c(-c2cc3cnc(N)nc3nc2N)c(Br)c1	–	–	–	–	–	–	IC50 [1]: 1200 nM
CC(C)[C@H](NC(=O)C[C@H](NC(=O)CCCCCCCCCCn1cc(CCCCOCCOCCOCCOCCOCCOCCOc2cc(Br)c(-c3cc4cnc(N)nc4nc3N)c(Br)c2)nn1)c1ccccc1)C(=O)[C@@H]1C(=O)NC(=O)[C@H]1C	0.78	6.25 (≈ 8.28 µg/mL)	3.53	> 25	–	–	–
COc1ccc(Br)c(-c2cc3cnc(N)nc3nc2N)c1Br	–	–	–	–	–	–	IC50 [1]: ≤ 250 nM
Nc1ncc2cc(-c3c(Br)cc(OCCO)cc3Br)c(N)nc2n1	–	–	–	–	–	–	IC50 [1]: 730 nM
Nc1ncc2cc(-c3c(Br)ccc(OCCO)c3Br)c(N)nc2n1	–	–	–	–	–	–	IC50 [1]: 550 nM
C#CCCCCOCCOCCOCCOCCOCCOCCOc1cc(Br)c(-c2cc3cnc(N)nc3nc2N)c(Br)c1	> 25	–	849	> 25	–	–	–
C#CCCCCOCCOCCOCCOCCOCCOCCOCCOCCOCCOCCOCCOCCOCCOCCOCCOc1ccc(Br)c(-c2cc3cnc(N)nc3nc2N)c1Br	12.5	25 (≈ 28.8 µg/mL)	64	> 25	> 25	–	–
C#CCCCCOCCOCCOCCOc1ccc(Br)c(-c2cc3cnc(N)nc3nc2N)c1Br	1.56	–	19	3.13	> 25	–	–
CC(C)[C@H](NC(=O)C[C@H](NC(=O)CCCCCCCCCCN=[N+]=[N-])c1ccccc1)C(=O)[C@@H]1C(=O)NC(=O)[C@H]1C	0.2	–	74	1.56	> 25	–	MIC (Escherichia coli [7]): > 25 µM; MIC (Escherichia coli [8]): 12.5 µM
C#CCCCCOCCOCCOCCOCCOCCOCCOCCOCCOCCOCCOCCOCCOc1ccc(Br)c(-c2cc3cnc(N)nc3nc2N)c1Br	–	25 (≈ 25.5 µg/mL)	82	> 25	> 25	–	–
C#CCCCCOCCOCCOCCOCCOCCOCCOCCOCCOCCOCCOCCOCCOCCOCCOCCOCCOCCOCCOc1ccc(Br)c(-c2cc3cnc(N)nc3nc2N)c1Br	12.5	> 25	126	> 25	–	–	–
C#CCCCCOCCOCCOCCOCCOCCOCCOc1ccc(Br)c(-c2cc3cnc(N)nc3nc2N)c1Br	–	–	32	6.25	> 25	–	–
Nc1ncc2cc(-c3c(Br)cccc3Br)c(N)nc2n1	–	1.56 (≈ 0.616 µg/mL)	–	–	–	inactive	IC50 [9]: < 5 nM; Activity (Escherichia coli [10]): Active; fractional inhibitory concentration index (FICI) (Escherichia coli [12]): 0.5
CC(C)[C@H](NC(=O)C[C@H](NC(=O)CCCCCCCCCCn1cc(CCCCOCCOCCOCCOCCOCCOCCOc2ccc(Br)c(-c3cc4cnc(N)nc4nc3N)c2Br)nn1)c1ccccc1)C(=O)[C@@H]1C(=O)NC(=O)[C@H]1C	0.39	–	–	3.13	> 25	–	PAE (Escherichia coli [13]): 1.7 h; MIC (Escherichia coli [7]): > 25 µM; Ki [4]: 0.25 nM; PAE (Escherichia coli [14]): 1.7 h; MIC (Escherichia coli [8]): > 25 µM; PAE (Escherichia coli [15]): 3.4 h
CC(C)[C@H](NC(=O)C[C@H](NC(=O)CCCCCCCCCCn1cc(CCCCOCCOCCOCCOCCOCCOCCOCCOCCOCCOc2ccc(Br)c(-c3cc4cnc(N)nc4nc3N)c2Br)nn1)c1ccccc1)C(=O)[C@@H]1C(=O)NC(=O)[C@H]1C	0.78	–	–	3.13	> 25	inactive	PAE (Escherichia coli [13]): 1.2 h; Activity (Escherichia coli [16]): Active; Ki [4]: 0.31 nM; Activity (Escherichia coli [10]): Active; PAE (Escherichia coli [14]): 1.8 h; PAE (Escherichia coli [15]): 3.4 h
CC(C)[C@H](NC(=O)C[C@H](NC(=O)CCCCCCCCCCn1cc(CCCCOCCOCCOCCOCCOCCOCCOCCOCCOCCOCCOCCOCCOCCOCCOCCOc2ccc(Br)c(-c3cc4cnc(N)nc4nc3N)c2Br)nn1)c1ccccc1)C(=O)[C@@H]1C(=O)NC(=O)[C@H]1C	1.56	–	–	12.5	> 25	inactive	PAE (Escherichia coli [13]): 1.9 h; Activity (Escherichia coli [16]): Active; Ki [4]: 0.33 nM; Activity (Escherichia coli [10]): Active; PAE (Escherichia coli [14]): 3.8 h; PAE (Escherichia coli [15]): 4.6 h
CC(C)[C@H](NC(=O)C[C@H](NC(=O)CCCCCCCCCCn1cc(CCCCOCCOCCOCCOc2ccc(Br)c(-c3cc4cnc(N)nc4nc3N)c2Br)nn1)c1ccccc1)C(=O)[C@@H]1C(=O)NC(=O)[C@H]1C	0.78	3.13 (≈ 3.73 µg/mL)	–	6.25	> 25	inactive	PAE (Escherichia coli [13]): 1 h; Activity (Escherichia coli [16]): Active; Ki [4]: 0.26 nM; Activity (Escherichia coli [10]): Active; PAE (Escherichia coli [14]): 1.2 h; PAE (Escherichia coli [15]): 2.6 h
C#CCCCCOc1ccc(Br)c(-c2cc3cnc(N)nc3nc2N)c1Br	0.78	1.56 (≈ 0.766 µg/mL)	≤ 1	0.78	> 25	–	MIC (Escherichia coli [7]): > 25 µM; MIC (Escherichia coli [8]): 12.5 µM
CC(C)[C@H](NC(=O)C[C@H](NC(=O)CCCCCCCCCCn1cc(CCCCOc2ccc(Br)c(-c3cc4cnc(N)nc4nc3N)c2Br)nn1)c1ccccc1)C(=O)[C@@H]1C(=O)NC(=O)[C@H]1C	0.78	–	1.81	12.5	> 25	inactive	PAE (Escherichia coli [13]): 1.9 h; Activity (Escherichia coli [16]): Active; Activity (Escherichia coli [10]): Active; PAE (Escherichia coli [14]): 2.2 h; PAE (Escherichia coli [15]): 3.8 h
C#CCCCCOCCOCCOCCOCCOCCOCCOCCOCCOCCOc1ccc(Br)c(-c2cc3cnc(N)nc3nc2N)c1Br	12.5	25 (≈ 22.2 µg/mL)	98	15	> 25	–	–
CC(C)[C@H](NC(=O)C[C@H](NC(=O)CCCCCCCCCCn1cc(CCCCOCCOCCOCCOCCOCCOCCOCCOCCOCCOCCOCCOCCOc2ccc(Br)c(-c3cc4cnc(N)nc4nc3N)c2Br)nn1)c1ccccc1)C(=O)[C@@H]1C(=O)NC(=O)[C@H]1C	1.56	–	–	6.25	> 25	inactive	PAE (Escherichia coli [13]): 2.1 h; Activity (Escherichia coli [16]): Active; Ki [4]: 0.18 nM; Activity (Escherichia coli [10]): Active; PAE (Escherichia coli [14]): 2.6 h; PAE (Escherichia coli [15]): 3.6 h
C/C=C/C=C/C(=O)N[C@@H](CC(=O)N[C@H](C(=O)[C@@H]1C(=O)NC(=O)[C@H]1C)C(C)C)c1ccccc1	0.1	1.56 (≈ 0.708 µg/mL)	4.5	0.39	> 25	inactive	Activity (Escherichia coli [16]): Active; MIC (Escherichia coli [7]): 25 µM (≈ 11.3 µg/mL); MIC (Escherichia coli [8]): 3.13 µM; IC50 [17]: 6 nM; fractional inhibitory concentration index (FICI) (Escherichia coli [12]): 0.5; FIC (Escherichia coli [18]): 0.38
